These results are taken from ChEMBL document CHEMBL1122161, “Irreversible enzyme inhibitors. 202. Candidate active-site-directed irreversible inhibitors of 5-fluoro-2'-deoxyuridine phosphorylase from Walker 256 rat tumor derived from 1-benzyl-5-(3-ethoxybenzyl)uracil” (J Med Chem, 1982).

The nature of assay [1]: (§1) Ability for reversible inhibition of Walker 256 5-Fluoro-2'-deoxyuridine Phosphorylase. The note with it: read-out: I50. Details: species or system Rattus norvegicus. Summed up: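 Walker 256 rat tumor FUDR phosphorylase (uridine-deoxyuridine phosphorylase) was assayed with 400 μM FUDR substrate in pH 5.9 arsenate-succinate buffer containing 10% Me2SO. The value is the inhibitor concentration giving 50% inhibition (I50).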

A short description of assay [2]: as §1. Details: species or system Rattus norvegicus. The settings on record: read-out: I 50. Summed up: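 Enzyme from Walker 256 rat tumor, assayed with 400 μM FUDR as substrate in pH 5.9 arsenate-succinate buffer with 10% Me2SO. Value reported as concentration giving 50% inhibition.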
The species named for another assay is Rattus norvegicus. The experiment in a line: Irreversible inhibition of Walker 256 FUDR phosphorylase; expressed as Vo/Vi, velocity without inhibitor to that of velocity with inhibitor. In a few lines:
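Walker 256 FUDR phosphorylase preincubated 20 min at ambient temperature with 20 μM (final) inhibitor in pH 5.9 arsenate-succinate buffer, 10% Me2SO, alongside zero-time tubes. Unbound inhibitor then removed by two 1-octanol extractions. Remaining activity assayed after adding 4 mM FUDR stock, stopped with 5% trichloroacetic acid, read as for reversible assay. V0/Vi of 2 corresponds to 50% inhibition.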

On to `Oc1ncc(Cc2ccccc2)c(O)n1`, for which, in assay [1], the IC50 was 5300 nM.

`CCOc1cccc(Cc2cn(Cc3cccc(NC(=O)Nc4cccc(S(=O)(=O)F)c4)c3)c(=O)[nH]c2=O)c1`: the IC50 in assay [2] worked out at 1100 nM. Besides, in the assay filed under Rattus norvegicus, the Ratio was found to be 1.2.

Take `Oc1ncc(Cc2cccc(OCc3ccccc3)c2)c(O)n1`: the IC50 in assay [1] came out at 500 nM.

Consider `CCOc1cccc(Cc2cn(Cc3ccccc3)c(=O)[nH]c2=O)c1`, for which, in assay [2], the IC50 is 1200 nM.

On to `CCOc1cccc(Cc2cn(Cc3cccc(NC(=O)c4cccc(S(=O)(=O)F)c4)c3)c(=O)[nH]c2=O)c1`, for which the IC50 in assay [2] was found to be 3200 nM. The Ratio in the assay filed under Rattus norvegicus worked out at 1.1.

With `O=c1[nH]c(=O)n(Cc2ccccc2)cc1Cc1cccc(OCc2ccccc2)c1`, in assay [1], the IC50 was found to be 2500 nM.

`Cn1cc(Cc2ccccc2)c(=O)[nH]c1=O`: the IC50 in assay [1] was 6200 nM.

For `CCOc1cccc(Cc2cn(Cc3cccc(NC(=O)Nc4ccc(S(=O)(=O)F)cc4)c3)c(=O)[nH]c2=O)c1`, the IC50 in assay [2] turned out to be 1900 nM. The Ratio in the assay listed under Rattus norvegicus is 1.1.

On to `CCOc1cccc(Cc2cn(Cc3ccc(NC(=O)c4cccc(S(=O)(=O)F)c4)cc3)c(=O)[nH]c2=O)c1`, for which, in assay [2], the IC50 is 33000 nM. The Ratio in the assay filed under Rattus norvegicus was 1.

Take `CCOc1cccc(Cc2cn(Cc3cccc(NC(=O)c4ccccc4)c3)c(=O)[nH]c2=O)c1`: in assay [1], the IC50 was 1200 nM. The Ratio in the assay listed under Rattus norvegicus worked out at 1.2.

As to `O=c1[nH]c(=O)n(Cc2ccccc2)cc1Cc1ccccc1`, the IC50 in assay [1] was determined as 2600 nM.

In the case of `COc1cccc(Cc2cnc(O)nc2O)c1`, the IC50 in assay [1] worked out at 1900 nM.

As for `CCOc1cccc(Cc2cnc(O)nc2O)c1`, the IC50 in assay [2] amounted to 1400 nM.

For `O=c1[nH]c(=O)n(CCCOc2ccccc2)cc1Cc1ccccc1`, the IC50 in assay [1] turned out to be 5700 nM.

`CCOc1cccc(Cc2cn(Cc3ccc(NC(=O)c4ccc(S(=O)(=O)F)cc4)cc3)c(=O)[nH]c2=O)c1`: the IC50 in assay [2] was found to be 15000 nM. Besides, in the assay listed under Rattus norvegicus, the Ratio came to 1.

`CCOc1cccc(Cc2cn(Cc3ccc(NC(=O)c4ccccc4)cc3)c(=O)[nH]c2=O)c1`: the IC50 in assay [1] is 3800 nM.

In the case of `CCOc1cccc(Cc2cn(Cc3cccc(NC(=O)c4ccc(S(=O)(=O)F)cc4)c3)c(=O)[nH]c2=O)c1`, the IC50 in assay [2] is 2500 nM. For the same compound, the Ratio in the assay listed under Rattus norvegicus was 1.
